# Screens: PubChem BioAssay, Broad Institute
# FGF22 binding: binders of human FGF22 protein, primary screen, FGF22 synaptogenesis inhibitor project, biophysical, thermal shift, single point. Fibroblast growth factor 22 (Homo sapiens), Q9HCT0. recombinant FGF22 thermal shift, SYPRO orange fluorescence; percent of sucrose octasulfate shift, DMSO zero. activity (Tm shift, normalised), % at 9.99 µM. 1.5% of 340,000 active;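 active = mean Tm shift, scaled 0 neutral to 100 positive control, at about 1.3% or above, every replicate too, limit read from the data; inconclusive = no clear call, values can overlap the other calls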
# Target sequence (Q9HCT0 whole entry, looked up): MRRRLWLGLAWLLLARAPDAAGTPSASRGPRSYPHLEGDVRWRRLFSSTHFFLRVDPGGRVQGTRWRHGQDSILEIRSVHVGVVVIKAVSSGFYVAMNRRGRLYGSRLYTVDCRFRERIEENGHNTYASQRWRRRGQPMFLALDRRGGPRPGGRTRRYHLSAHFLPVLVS
# F508del corr: F508del CFTR correction, initial screen, CFBE line, single point; CFBE cells, YFP halide quenching; stimulated with forskolin plus potentiator P3; % fluorescence drop versus neutral controls; activity (quench increase), % at 7.58 µM; 0.36% of 350,000 active;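 active = mean added fluorescence quench of at least 8% versus neutral control, with both replicates also reaching 8%; inconclusive = only one of the mean or replicate conditions met; inactive = mean below 8% and not both replicates reaching 8%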;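 note: cells transiently co-express mutant CFTR-F508del with the halide-sensitive YFP; corrector assay measuring rescue of mutant channel to the surface after 24 h compound exposure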
# S100A4 MyoIIA: inhibitors of S100A4-myosin IIA peptide binding, primary screen, biochemical, fluorescence polarization, TAMRA-MyoIIA peptide; inhibition, % at 10.7 µM; AID 652163, 2013; 0.14% of 360,000 active; Protein S100-A4 (Homo sapiens), P26447;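 active = mean inhibition of at least 70% across replicates, with every replicate also reaching that level; inconclusive = mean inhibition reaches 70% but some replicates fall short; inactive = mean inhibition below 70%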
# Target sequence (P26447 whole entry, looked up): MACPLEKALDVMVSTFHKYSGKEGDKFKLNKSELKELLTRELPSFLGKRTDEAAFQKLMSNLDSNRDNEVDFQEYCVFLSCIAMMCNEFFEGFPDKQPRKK
#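 Material: S100A4 monomer protein / Buffer or medium: 50 mM HEPES pH 7.2, 10 mM CaCl2, 100 mM KCl / Times: 5 min incubation before reading / Benchmarks: neutral control DMSO, positive control TFP / Reagent: labelled myosin peptide probe, 5 nM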
# dFosB activator: activators of delta FosB homodimer, primary screen, biochemical, fluorescence polarization, TAMRA-CDK5 oligo, single point; purified delta FosB; percent of positive-control signal above neutral wells; activation, % at 25 µM; 0.99% of 340,000 active; AID 493131, 2011;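 active = mean activation above about 17%, with every replicate also reaching it, limit read from the data, passing the limit was not always enough; inconclusive = only one of the two conditions met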
# Target sequence (P13346 whole entry, looked up): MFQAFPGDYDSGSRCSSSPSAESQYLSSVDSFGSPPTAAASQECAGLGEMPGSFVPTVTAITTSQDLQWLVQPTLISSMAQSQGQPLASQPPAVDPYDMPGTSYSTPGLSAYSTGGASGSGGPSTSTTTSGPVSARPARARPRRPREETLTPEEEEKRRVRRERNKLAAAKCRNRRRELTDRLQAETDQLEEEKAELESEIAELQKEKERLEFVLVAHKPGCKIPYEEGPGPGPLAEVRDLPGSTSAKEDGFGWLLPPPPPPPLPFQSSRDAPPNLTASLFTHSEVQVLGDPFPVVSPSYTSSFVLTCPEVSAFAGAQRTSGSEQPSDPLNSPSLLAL
# Active calls of the source: *; u = inconclusive; x = no result given. Rows were chosen to be rich in hits. Some 2.2% of all compounds tested hit in one or more screens of this group.
SMILES,FGF22 binding,F508del corr,S100A4 MyoIIA,dFosB activator
N=c1n(CCN2CCCCC2)c2ccccc2n1CC(=O)c1cccc([N+](=O)[O-])c1,0,-1,-10,21*
Cc1cc(NS(=O)(=O)c2ccc(NS(=O)(=O)c3ccc(CC(C)C)cc3)cc2)nc(C)n1,1,1,-2,-28
CC=Cc1ccc2n(c1=O)C[C@@H]1[C@@H](CO)[C@H](C(=O)Nc3ccc(-c4ccccc4)cc3)[C@H]2N1CC (mixture of isomers),0,0,7,x
O=C(Nc1ccc(NC(=O)c2ccco2)cc1)c1ccc2c(c1)OCO2,x,x,x,-6
CCOC(=O)N1CCC(NCCNC(=O)c2ccco2)CC1,44*,-2,4,-9
CCCNC(=O)N1CC2(C1)[C@H](c1ccccc1)[C@H](CO)N2Cc1cccc(Cl)c1,1,0,10,x
CC(C)CC(NC(N)=O)C(=O)NCCc1ccc(Cl)cc1Cl (configuration not stated),44*,1,1,-2
CCNC(=S)N1CCN(CCN2C(=O)c3cccc4cccc(c34)C2=O)CC1,0,1,-3,10
CCc1nnc(NS(=O)(=O)c2ccc(NC(=O)C(c3ccccc3)c3ccccc3)cc2)s1,1.5*,-1,-1,0
CCC(=O)N1CCC2(CC1)CN(C(=O)c1ccccn1)[C@H](CO)c1c2c2ccc(OC)cc2n1C,0,-2,x,x
Cc1cc(C)c(N(CC(=O)NC(C)(C)C)C(=O)CNC(=O)c2cccs2)c(C)c1,0,0,-3,-10
Cc1cc(OCC(=O)N2CCc3ccccc3C2)c(C)cc1Br,18*,-3,-3,-23
CCOC(=O)c1ccc(NC(=O)c2cc3c(s2)CCC3)cc1,45*,0,-2,-2
O=C(O)CCn1nnc2ccccc21,0,0,-4,-1
CC(C)C#Cc1ccc2c(c1)O[C@@H](CN(C)Cc1cccnc1)[C@@H](C)CN([C@H](C)CO)S2(=O)=O,0,1,-47,x
COc1cccc(S(=O)(=O)N[C@@H]2CC[C@@H](CCn3cc(-c4ccc(F)cc4)nn3)O[C@H]2CO)c1,0,1,-13,x
Cc1noc(C)c1S(=O)(=O)N(C)C[C@@H]1Oc2ccc(NC(=O)Nc3ccc4c(c3)OCO4)cc2C(=O)N([C@@H](C)CO)C[C@@H]1C,0,-3,-11,x
COc1ccc(S(=O)(=O)Nc2ccc3c(c2)C(=O)N([C@H](C)CO)C[C@@H](C)[C@@H](CN(C)C(=O)NC2CCCCC2)OCCCC[C@H](C)O3)cc1,0,3,4,x
COc1cc(NC(=O)CSc2nncn2C)c(C)cc1[N+](=O)[O-],43*,2,-2,8
N#Cc1ccc(-c2ccc3c(c2)[C@H]2[C@H](CCN2S(=O)(=O)c2ccccc2F)[C@@H](CO)N3)cc1,0,15*,x,x
Cc1cc(C)n2nc(SC(C)C(=O)N3CC(C)OC(C)C3)nc2n1 (configuration not stated),43*,1,1,-2
Cc1c(C(=O)Nc2ccc(N3CCOCC3)cc2)cccc1[N+](=O)[O-],0,x,0,-8
O=C1C=C(c2ccccc2Oc2ccccc2)C[C@@H](c2ccc(F)cc2)C1,43*,4,2,x
O=C(Oc1cc(Cl)ccc1Cl)C1=CC=CN2CCS(=O)(=O)N=C12,16*,1,1,-3
O=c1c2c(-c3ccccc3)csc2ncn1/N=C/c1ccc(O)c([N+](=O)[O-])c1,44*,2,-1,5
SMILES,FGF22 binding,F508del corr,S100A4 MyoIIA,dFosB activator
COc1cc(/C=N/NC(=O)C(=O)NCC2CCCO2)ccc1OCC(=O)N1CCOCC1 (configuration not stated),44*,-3,-5,1
C[C@@H]1CCCCO[C@@H](CN(C)S(=O)(=O)c2ccccc2)[C@H](C)CN([C@@H](C)CO)C(=O)c2cc(N(C)C)ccc2O1,-1,0,-21,x
Cc1noc(C)c1NC(=O)N(C)C[C@@H]1Oc2c(NC(=O)CCCCCC(=O)Nc3ccccc3N)cccc2C(=O)N([C@@H](C)CO)C[C@@H]1C,0,1,24,x
COC(=O)CSc1nccc(C)n1,44*,-1,4,1
O=C(Nc1ccc(Cl)cn1)c1ccccc1[N+](=O)[O-],43*,6,-2,3
CNC[C@H]1Oc2ccc(NC(=O)CCC(F)(F)F)cc2CC(=O)N([C@@H](C)CO)C[C@H]1C,0,-1,-3,x
C[C@@H](NC(=O)C[C@H]1C[C@@H]2c3cc(NS(C)(=O)=O)ccc3O[C@@H]2[C@@H](CO)O1)c1ccccc1,0,2,-26,x
C[C@H](CO)N1C[C@H](C)[C@H](CN(C)C(=O)Cc2ccccn2)Oc2ncc(C#C[C@@H](C)O)cc2C1=O,0,1,8,x
CCN(CC)C(=O)[C@H]1C[C@@H]2[C@H](C[C@@H](c3ccccc3)[C@H]1C)N(c1ccc(F)cc1)C(=O)N2CCCOc1ccccc1,43*,2,2,x
CCCNC(=O)C[C@H]1CC[C@H]2[C@H](COc3ccc(NC(=O)c4cccs4)cc3C(=O)N2C)O1,0,0,6,x
CC(NC(=O)COC(=O)C12CC3CC(CC(O)(C3)C1)C2)c1ccccc1 (configuration not stated),43*,2,-1,-2
O=C(N/N=C/c1ccccc1)c1cc(-c2ccc3c(c2)OCO3)n[nH]1,0,0,0,11
NNC(=O)c1cncn1-c1ccc(F)cc1,44*,-1,2,-6
CC(C)(C)N1CC(C(=O)Nc2ccc(S(N)(=O)=O)cc2)CC1=O (configuration not stated),0,2,0,-2
Cc1ccc(C=NNc2nc3c([nH]2)c(=O)n(C)c(=O)n3C)cc1,44*,2,-1,5
N#Cc1c(-c2ccccc2)nc(SCC(=O)Nc2ccccc2)[nH]c1=O,x,x,x,-14
Cc1noc(C)c1NC(=O)N(C)C[C@H]1Oc2ccc(NC(=O)Nc3cccc4ccccc34)cc2CC(=O)N([C@@H](C)CO)C[C@@H]1C,1,-4,-3,x
[N-]=[N+]=NCCCNC(=O)Nc1ccccc1,0,-1,4,x
Cc1ccc(-c2cccc(CN3CCN(C(C)C)C(CCO)C3)c2)o1 (configuration not stated),43*,11*,-1,-9
CCc1ccc(OCCNc2cc(N3CCNC(C)C3)ccc2[N+](=O)[O-])cc1 (configuration not stated),0,13*,-6,45*
Fc1ccccc1-c1cc2ccccc2cn1,44*,3,1,3
